Reference: ChEMBL document CHEMBL1649124, “Genetic variability among ampC genes from acinetobacter genomic species 3” (Antimicrob Agents Chemother, 2009)
≈ marks a conversion by molar mass, not a printed value.

How the values were obtained:
Type in all cases: functional
Acinetobacter pittii [1] = assay: Antibacterial activity against Acinetobacter genomosp. 3 isolate 52 by Etest method
Procedure, shortened: (§1)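 MICs for AG3 clinical isolates were read by Etest following the manufacturer's instructions. Isolates were stored at –80°C in 10% Brucella glycerol broth before testing.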

Acinetobacter pittii [2] = assay: Antibacterial activity against Acinetobacter genomosp. 3 isolate 56 by Etest method; procedure, shortened: as §1
Acinetobacter pittii [3] = assay: Antibacterial activity against Acinetobacter genomosp. 3 isolate 60 by Etest method; procedure, shortened: as §1
Acinetobacter pittii [4] = assay: Antibacterial activity against Acinetobacter genomosp. 3 isolate 65 by Etest method; procedure, shortened: as §1
Acinetobacter pittii [5] = assay: Antibacterial activity against Acinetobacter genomosp. 3 isolate 20 by Etest method in presence of cloxacillin; procedure, shortened: as §1
Acinetobacter pittii [6] = assay: Antibacterial activity against Acinetobacter genomosp. 3 isolate 52 by Etest method of efflux pump inhibitor CCCP
Acinetobacter pittii [7] = assay: Antibacterial activity against Acinetobacter genomosp. 3 isolate 56 by Etest method in presence of efflux pump inhibitor CCCP
Acinetobacter pittii [8] = assay: Antibacterial activity against Acinetobacter genomosp. 3 isolate 65 by Etest method in presence of cloxacillin; procedure, shortened: as §1
Acinetobacter pittii [9] = assay: Antibacterial activity against Acinetobacter genomosp. 3 isolate 65 by Etest method in presence of efflux pump inhibitor PAN
Acinetobacter pittii [10] = assay: Antibacterial activity against Acinetobacter genomosp. 3 isolate 67 by Etest method in presence of efflux pump inhibitor CCCP
Acinetobacter pittii [11] = assay: Antibacterial activity against Acinetobacter genomosp. 3 isolate 69 by Etest method in presence of cloxacillin; procedure, shortened: as §1
Acinetobacter pittii [12] = assay: Antibacterial activity against Acinetobacter genomosp. 3 isolate 69 by Etest method in presence of efflux pump inhibitor PAN
Acinetobacter pittii [13] = assay: Antibacterial activity against Acinetobacter genomosp. 3 isolate 90 by Etest method in presence of cloxacillin; procedure, shortened: as §1
Acinetobacter pittii [14] = assay: Antibacterial activity against Acinetobacter genomosp. 3 isolate 109 by Etest method in presence of cloxacillin; procedure, shortened: as §1
Acinetobacter pittii [15] = assay: Antibacterial activity against Acinetobacter genomosp. 3 isolate 109 by Etest method in presence of efflux pump inhibitor PAN
Acinetobacter pittii [16] = assay: Antibacterial activity against Acinetobacter genomosp. 3 isolate 128 by Etest method in presence of cloxacillin; procedure, shortened: as §1
Acinetobacter pittii [17] = assay: Antibacterial activity against Acinetobacter genomosp. 3 isolate 128 by Etest method in presence of efflux pump inhibitor CCCP
Acinetobacter pittii [18] = assay: Antibacterial activity against Acinetobacter genomosp. 3 isolate 195 by Etest method in presence of efflux pump inhibitor CCCP
Acinetobacter pittii [19] = assay: Antibacterial activity against Acinetobacter genomosp. 3 isolate 243 by Etest method in presence of efflux pump inhibitor CCCP
Escherichia coli [20] = assay: Antibacterial activity against Escherichia coli DH5alpha by Etest method
Procedure, shortened: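 E. coli DH5α host strain, grown at 37°C in LB medium. MICs of β-lactams determined by Etest following the manufacturer's instructions.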

Acinetobacter pittii [21] = assay: Antibacterial activity against Acinetobacter genomosp. 3 isolate 109 by Etest method in presence of cloxacillin and efflux pump inhibitor PAN
Acinetobacter pittii [22] = assay: Antibacterial activity against Acinetobacter genomosp. 3 isolate 52 by Etest method in presence of cloxacillin and efflux pump inhibitor CCCP
Acinetobacter pittii [23] = assay: Antibacterial activity against Acinetobacter genomosp. 3 isolate 56 by Etest method in presence of cloxacillin and efflux pump inhibitor PAN
Acinetobacter pittii [24] = assay: Antibacterial activity against Acinetobacter genomosp. 3 isolate 56 by Etest method in presence of cloxacillin and efflux pump inhibitor CCCP
Acinetobacter pittii [25] = assay: Antibacterial activity against Acinetobacter genomosp. 3 isolate 60 by Etest method in presence of cloxacillin and efflux pump inhibitor PAN
Acinetobacter pittii [26] = assay: Antibacterial activity against Acinetobacter genomosp. 3 isolate 60 by Etest method in presence of cloxacillin and efflux pump inhibitor CCCP
Acinetobacter pittii [27] = assay: Antibacterial activity against Acinetobacter genomosp. 3 isolate 67 by Etest method in presence of cloxacillin and efflux pump inhibitor PAN
Acinetobacter pittii [28] = assay: Antibacterial activity against Acinetobacter genomosp. 3 isolate 90 by Etest method in presence of cloxacillin and efflux pump inhibitor PAN
Acinetobacter pittii [29] = assay: Antibacterial activity against Acinetobacter genomosp. 3 isolate 103 by Etest method in presence of cloxacillin and efflux pump inhibitor PAN
Acinetobacter pittii [30] = assay: Antibacterial activity against Acinetobacter genomosp. 3 isolate 103 by Etest method in presence of cloxacillin and efflux pump inhibitor CCCP
Acinetobacter pittii [31] = assay: Antibacterial activity against Acinetobacter genomosp. 3 isolate 109 by Etest method in presence of cloxacillin and efflux pump inhibitor CCCP
Acinetobacter pittii [32] = assay: Antibacterial activity against Acinetobacter genomosp. 3 isolate 128 by Etest method in presence of cloxacillin and efflux pump inhibitor CCCP
Acinetobacter pittii [33] = assay: Antibacterial activity against Acinetobacter genomosp. 3 isolate 195 by Etest method in presence of cloxacillin and efflux pump inhibitor PAN
Acinetobacter pittii [34] = assay: Antibacterial activity against Acinetobacter genomosp. 3 isolate 195 by Etest method in presence of cloxacillin and efflux pump inhibitor CCCP
Acinetobacter pittii [35] = assay: Antibacterial activity against Acinetobacter genomosp. 3 isolate 243 by Etest method in presence of cloxacillin and efflux pump inhibitor PAN
Acinetobacter pittii [36] = assay: Antibacterial activity against Acinetobacter genomosp. 3 isolate 243 by Etest method in presence of cloxacillin and efflux pump inhibitor CCCP
Acinetobacter pittii [37] = assay: Antibacterial activity against Acinetobacter genomosp. 3 isolate 14 by Etest method in presence of efflux pump inhibitor CCCP
Acinetobacter pittii [38] = assay: Antibacterial activity against Acinetobacter genomosp. 3 isolate 14 by Etest method in presence of cloxacillin and efflux pump inhibitor PAN
Acinetobacter pittii [39] = assay: Antibacterial activity against Acinetobacter genomosp. 3 isolate 14 by Etest method in presence of cloxacillin and efflux pump inhibitor […]
Acinetobacter pittii [40] = assay: Antibacterial activity against Acinetobacter genomosp. 3 isolate 90 by Etest method; procedure, shortened: as §1
Acinetobacter pittii [41] = assay: Antibacterial activity against Acinetobacter genomosp. 3 isolate 103 by Etest method; procedure, shortened: as §1
Acinetobacter pittii [42] = assay: Antibacterial activity against Acinetobacter genomosp. 3 isolate 109 by Etest method; procedure, shortened: as §1
Acinetobacter pittii [43] = assay: Antibacterial activity against Acinetobacter genomosp. 3 isolate 128 by Etest method; procedure, shortened: as §1
Acinetobacter pittii [44] = assay: Antibacterial activity against Acinetobacter genomosp. 3 isolate 243 by Etest method; procedure, shortened: as §1
Escherichia coli [45] = assay: Antibacterial activity against Escherichia coli DH5alpha carrying ampC gene of Acinetobacter genomosp. 3 isolate 20 by Etest method
Procedure, shortened: (§2)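 E. coli DH5α expressing the AG3 isolate ampC gene, PCR-amplified (high-fidelity system, 28 cycles) and cloned into BamHI/HindIII sites of pBGS18 (kanamycin marker) under the CTX-M-14 β-lactamase promoter. Grown at 37°C in LB, with kanamycin 50 µg/ml when needed. β-Lactam MICs determined by Etest per the manufacturer's instructions.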

Escherichia coli [46] = assay: Antibacterial activity against Escherichia coli DH5alpha carrying ampC gene of Acinetobacter genomosp. 3 isolate 65 by Etest method; procedure, shortened: as §2
Escherichia coli [47] = assay: Antibacterial activity against Escherichia coli DH5alpha carrying ampC gene of Acinetobacter genomosp. 3 isolate 69 by Etest method; procedure, shortened: as §2
Escherichia coli [48] = assay: Antibacterial activity against Escherichia coli DH5alpha carrying ampC gene of Acinetobacter genomosp. 3 isolate 103 by Etest method; procedure, shortened: as §2
Escherichia coli [49] = assay: Antibacterial activity against Escherichia coli DH5alpha carrying ampC gene of Acinetobacter genomosp. 3 isolate 195 by Etest method; procedure, shortened: as §2

CC(=O)OCC1=C(C(=O)O)N2C(=O)[C@@H](NC(=O)Cc3cccs3)[C@H]2SC1 [CEPHALOTHIN]
MIC (Acinetobacter pittii [1]): > 256 µg/mL
MIC (Acinetobacter pittii [2]): > 256 µg/mL
MIC (Acinetobacter pittii [3]): > 256 µg/mL
MIC (Acinetobacter pittii [4]): > 256 µg/mL
MIC (Acinetobacter pittii [5]): > 256 µg/mL
MIC (Acinetobacter pittii [6]): > 256 µg/mL
MIC (Acinetobacter pittii [7]): 96 µg/mL
MIC (Acinetobacter pittii [8]): 128 µg/mL
MIC (Acinetobacter pittii [9]): > 256 µg/mL
MIC (Acinetobacter pittii [10]): 192 µg/mL
MIC (Acinetobacter pittii [11]): > 256 µg/mL
MIC (Acinetobacter pittii [12]): > 256 µg/mL
MIC (Acinetobacter pittii [13]): 192 µg/mL
MIC (Acinetobacter pittii [14]): 128 µg/mL
MIC (Acinetobacter pittii [15]): > 256 µg/mL
MIC (Acinetobacter pittii [16]): 48 µg/mL
MIC (Acinetobacter pittii [17]): > 256 µg/mL
MIC (Acinetobacter pittii [18]): > 256 µg/mL
MIC (Acinetobacter pittii [19]): > 256 µg/mL
MIC (Escherichia coli [20]): 3 µg/mL (≈ 7.57 µM)
MIC (Acinetobacter pittii [21]): 128 µg/mL
MIC (Acinetobacter pittii [22]): 12 µg/mL
MIC (Acinetobacter pittii [23]): > 256 µg/mL
MIC (Acinetobacter pittii [24]): 16 µg/mL
MIC (Acinetobacter pittii [25]): > 256 µg/mL
MIC (Acinetobacter pittii [26]): 28 µg/mL
MIC (Acinetobacter pittii [27]): 128 µg/mL
MIC (Acinetobacter pittii [28]): 64 µg/mL
MIC (Acinetobacter pittii [29]): 192 µg/mL
MIC (Acinetobacter pittii [30]): 24 µg/mL
MIC (Acinetobacter pittii [31]): 24 µg/mL
MIC (Acinetobacter pittii [32]): 32 µg/mL
MIC (Acinetobacter pittii [33]): > 256 µg/mL
MIC (Acinetobacter pittii [34]): 96 µg/mL
MIC (Acinetobacter pittii [35]): 192 µg/mL
MIC (Acinetobacter pittii [36]): 12 µg/mL
MIC (Acinetobacter pittii [37]): > 256 µg/mL
MIC (Acinetobacter pittii [38]): 128 µg/mL
MIC (Acinetobacter pittii [39]): 24 µg/mL
MIC (Acinetobacter pittii [40]): > 256 µg/mL
MIC (Acinetobacter pittii [41]): > 256 µg/mL
MIC (Acinetobacter pittii [42]): > 256 µg/mL
MIC (Acinetobacter pittii [43]): > 256 µg/mL
MIC (Acinetobacter pittii [44]): > 256 µg/mL
MIC (Escherichia coli [45]): > 256 µg/mL
MIC (Escherichia coli [46]): 192 µg/mL (≈ 484 µM)
MIC (Escherichia coli [47]): > 256 µg/mL
MIC (Escherichia coli [48]): > 256 µg/mL
MIC (Escherichia coli [49]): > 256 µg/mL

C[C@@H](O)[C@H]1C(=O)N2C(C(=O)O)=C(S[C@@H]3CN[C@H](C(=O)N(C)C)C3)[C@H](C)[C@H]12 [MEROPENEM]
MIC (Acinetobacter pittii [1]): 0.5 µg/mL (≈ 1.3 µM)
MIC (Acinetobacter pittii [2]): 0.38 µg/mL (≈ 0.991 µM)
MIC (Acinetobacter pittii [3]): 0.75 µg/mL (≈ 1.96 µM)
MIC (Acinetobacter pittii [4]): 0.5 µg/mL (≈ 1.3 µM)
MIC (Acinetobacter pittii [5]): 3 µg/mL
MIC (Acinetobacter pittii [6]): 0.38 µg/mL (≈ 0.991 µM)
MIC (Acinetobacter pittii [7]): 0.25 µg/mL
MIC (Acinetobacter pittii [8]): 0.19 µg/mL
MIC (Acinetobacter pittii [9]): 0.25 µg/mL
MIC (Acinetobacter pittii [10]): 0.25 µg/mL
MIC (Acinetobacter pittii [11]): 0.19 µg/mL
MIC (Acinetobacter pittii [12]): 0.25 µg/mL
MIC (Acinetobacter pittii [13]): 1 µg/mL
MIC (Acinetobacter pittii [14]): 0.25 µg/mL
MIC (Acinetobacter pittii [15]): 0.25 µg/mL
MIC (Acinetobacter pittii [16]): 0.25 µg/mL
MIC (Acinetobacter pittii [17]): 0.19 µg/mL
MIC (Acinetobacter pittii [18]): 0.5 µg/mL
MIC (Acinetobacter pittii [19]): 0.25 µg/mL
MIC (Escherichia coli [20]): 0.008 µg/mL (≈ 0.0209 µM)
MIC (Acinetobacter pittii [21]): 0.38 µg/mL
MIC (Acinetobacter pittii [22]): 0.094 µg/mL
MIC (Acinetobacter pittii [23]): 0.38 µg/mL
MIC (Acinetobacter pittii [24]): 0.125 µg/mL
MIC (Acinetobacter pittii [25]): 0.75 µg/mL
MIC (Acinetobacter pittii [26]): 0.25 µg/mL
MIC (Acinetobacter pittii [27]): 0.25 µg/mL
MIC (Acinetobacter pittii [28]): 0.25 µg/mL
MIC (Acinetobacter pittii [29]): 0.75 µg/mL
MIC (Acinetobacter pittii [30]): 1 µg/mL
MIC (Acinetobacter pittii [31]): 0.19 µg/mL
MIC (Acinetobacter pittii [32]): 0.094 µg/mL
MIC (Acinetobacter pittii [33]): 1 µg/mL
MIC (Acinetobacter pittii [34]): 0.38 µg/mL
MIC (Acinetobacter pittii [35]): 0.19 µg/mL
MIC (Acinetobacter pittii [36]): 0.094 µg/mL
MIC (Acinetobacter pittii [37]): 0.25 µg/mL
MIC (Acinetobacter pittii [38]): 0.38 µg/mL
MIC (Acinetobacter pittii [39]): 0.25 µg/mL
MIC (Acinetobacter pittii [40]): 0.75 µg/mL (≈ 1.96 µM)
MIC (Acinetobacter pittii [41]): 3 µg/mL (≈ 7.82 µM)
MIC (Acinetobacter pittii [42]): 0.38 µg/mL (≈ 0.991 µM)
MIC (Acinetobacter pittii [43]): 0.19 µg/mL (≈ 0.495 µM)
MIC (Acinetobacter pittii [44]): 0.25 µg/mL (≈ 0.652 µM)
MIC (Escherichia coli [45]): 0.023 µg/mL (≈ 0.06 µM)
MIC (Escherichia coli [46]): 0.023 µg/mL (≈ 0.06 µM)
MIC (Escherichia coli [47]): 0.023 µg/mL (≈ 0.06 µM)
MIC (Escherichia coli [48]): 0.023 µg/mL (≈ 0.06 µM)
MIC (Escherichia coli [49]): 0.032 µg/mL (≈ 0.0834 µM)
